# Screening data as filed in PubChem BioAssay.
# An excerpt weighted towards active compounds, which were near 1.2% of everything screened.
# AF4-AF9 inh – MLL-AF4/AF9 protein interaction inhibition; AlphaScreen, biotin-AF4 peptide binding to FLAG-AF9; inhibition, % at 10 µM; hit rate 0.47% among 350,000; AID 651704;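 active = every replicate reaching a set inhibition limit, whatever the replicate mean, cut at about 25% in these data; inconclusive = mean inhibition reaches that limit but some replicates miss it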
# RAD54 branch – RAD54 (human) branch migration inhibition; inhibition, % at 10.4 µM; AID 602329; hit rate 0.14% among 360,000; Q92698; RAD54 Holliday junction branch migration, FAM/BHQ fluorescence;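 active = mean normalized replicate activity at least 40 and at least half of replicates scoring 40 or more; inconclusive = only one of the two criteria met; inactive = mean below 40 and under half of replicates reaching 40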;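 also: inhibitors cause a drop in the FAM fluorescence signal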
# Target sequence (Q92698 whole entry, looked up): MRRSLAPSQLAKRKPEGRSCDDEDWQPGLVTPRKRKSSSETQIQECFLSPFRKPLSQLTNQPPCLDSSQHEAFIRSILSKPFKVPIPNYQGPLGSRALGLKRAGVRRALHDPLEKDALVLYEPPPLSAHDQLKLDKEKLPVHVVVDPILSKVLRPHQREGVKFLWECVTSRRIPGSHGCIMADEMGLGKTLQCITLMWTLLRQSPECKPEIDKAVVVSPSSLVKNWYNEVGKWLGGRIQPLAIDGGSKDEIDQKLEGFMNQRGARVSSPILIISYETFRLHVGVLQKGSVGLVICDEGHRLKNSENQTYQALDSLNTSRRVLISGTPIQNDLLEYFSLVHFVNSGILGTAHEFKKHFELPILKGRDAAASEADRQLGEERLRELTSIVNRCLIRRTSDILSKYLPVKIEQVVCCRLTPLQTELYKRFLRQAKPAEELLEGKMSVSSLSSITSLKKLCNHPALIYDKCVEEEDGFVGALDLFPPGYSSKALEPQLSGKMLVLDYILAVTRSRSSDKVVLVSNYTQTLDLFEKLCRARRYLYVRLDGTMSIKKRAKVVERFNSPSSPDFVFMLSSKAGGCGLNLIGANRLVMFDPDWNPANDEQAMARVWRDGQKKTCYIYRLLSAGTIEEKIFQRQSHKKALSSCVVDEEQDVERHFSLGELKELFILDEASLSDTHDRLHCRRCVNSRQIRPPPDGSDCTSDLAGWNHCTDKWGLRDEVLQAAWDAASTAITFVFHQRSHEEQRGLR
# RAD52 inh – inhibitors of human RAD52 DNA annealing | P43351 | AID 651710 | recombinant RAD52 DNA annealing, FRET fluorescence | hit rate 0.46% among 360,000 | inhibition, % at 18.7 µM;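 active = every replicate showing at least 50% inhibition; inconclusive = mean inhibition at least 50% but not in every replicate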
# FN deposit inh – fibronectin deposition inhibition; AID 743247; inhibition, % at 12.6 µM; hit rate 0.086% among 350,000; AH1F fibroblasts, Alexa488-fibronectin deposition fluorescence, overnight;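 active = mean inhibition across replicates of 30% or more, regardless of how many single replicates reach that level; inconclusive = mean under 30% yet at least half of replicates reach 30%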
#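 Assay system: AH1F fibroblasts / Quantity: 10000 cells per well / Medium: DMEM plus 2% serum, read in PBS / Reagent: labelled fibronectin 24 nM / Dosing: single dose, pinned / Times: 1 h cell attachment, overnight exposure to compound and label / Signal: fluorescence, ex 485 nm, em 525 nm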
# Glyco luc inh – N-linked glycosylation inhibition | D54 ERlucT glycosylation luciferase reporter, 24 h; percent of 100 nM tunicamycin response | reporter increase, % at 12.5 µM | hit rate 0.23% among 360,000 | AID 588692;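 active = mean luciferase reporter signal, scaled so untreated is 0 and the glycosylation-blocking control 100, at or above a set limit in every replicate; inconclusive = mean reaches the limit but not every replicate does; inactive = mean below the limit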;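 also: luciferase carries N-glycosylation sites so blocking glycosylation raises the light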
# NSD2 inh – blocks human histone methyltransferase NSD2; inhibition, % at 12.5 µM; AID 743445; hit rate 0.54% among 310,000; O96028; NSD2 peptide methylation, AlphaScreen, 120 min; in the data active = inhibition above about 50%
# Hits are given with their value; 0 = inactive; ? = inconclusive; - = no result shown.
SMILES,AF4-AF9 inh,RAD54 branch,RAD52 inh,FN deposit inh,Glyco luc inh,NSD2 inh
Cc1nnc2ccc(N3CCN(c4cccc(C(F)(F)F)c4)CC3)nn12,50.5,0,0,0,0,-
CN(C)N1C(N)=C(C#N)C(c2cccc(Cl)c2)C2=C1CCCC2=O (centres undefined),0,0,0,0,0,0
CC[C@@]1(c2ccccc2OC)ON(c2ccccc2C(F)(F)F)C1=O,0,0,0,0,43.1,-
CCOc1cc(-c2c(C#N)c(N)nc3c2CCCC3C)ccc1O (centres undefined),-,0,-,-,0,0
C[C@H](CO)N1C[C@H](C)[C@H](CN(C)Cc2ccc(C(F)(F)F)cc2)OCCCC[C@H](C)Oc2ccc(N(C)C)cc2C1=O,32,0,0,-,-,-
CCOC(=O)C1CCN(C(=S)NC2CC3C=CC2C3)CC1 (centres undefined),32,0,0,0,0,0
Cc1cc(C)cc(NC(=O)C2CCN(S(=O)(=O)c3ccc4[nH]c(=O)ccc4c3)CC2)c1,0,0,0,0,0,-
C/C(=N\NC(=O)c1c[nH]c2ccccc12)c1ccc(C)o1,-,58,-,0,0,0
O=C1NC(=Nc2ccccc2Cl)S/C1=C\c1cccc([N+](=O)[O-])c1O,0,0,0,0,0,60
Cc1cccc(OCc2nc(-c3ccc(-n4cccc4)cc3)no2)c1,0,0,0,0,0,-
COc1nc(Nc2nc3ccccc3c(=O)[nH]2)nc2ccc(C)cc12,0,0,0,0,0,-
C[C@@H]1CN([C@@H](C)CO)C(=O)c2cc(N(C)C)ccc2O[C@@H](C)CCCCO[C@H]1CN(C)Cc1ccc(C(F)(F)F)cc1,38,0,0,-,-,-
CO[C@H]1CN(C)C(=O)c2cc(NC(=O)NC(C)C)ccc2OC[C@@H](C)N(C)C[C@H]1C,0,0,0,0,-,-
O=C(Nc1c2ccccc2nc2ccccc12)C(Cl)(Cl)Cl,-,82.9,-,-,93.0,-
O=c1[nH]c(=O)n([C@H]2C[C@H](O)[C@@H](CO)O2)cc1Br,-,0,0,-,48,-
COc1ccc(NC(=O)N2CCCCN3[C@H](CO)[C@@H](c4ccc(C#Cc5ccccc5)cc4)[C@@H]3C2)cc1,0,0,71.2,-,-,-
CN1CCN(c2cc(N3CCN(C(=O)c4ccco4)CC3)c3c4c(onc24)-c2ccccc2C3=O)CC1,-,54,-,-,0,-
Nc1cc2c(cc1Cl)-c1ccccc1C2,50,0,0,0,0,-
COc1cccc(S(=O)(=O)N[C@@H]2CC[C@@H](CCn3cc(-c4ccccn4)nn3)O[C@@H]2CO)c1,0,0,0,-,-,-
CN(C)C(=O)c1ccc(-c2ccc([C@@H]3[C@H]4CN(S(C)(=O)=O)CCCCN4[C@H]3CO)cc2)cc1,0,0,0,-,-,-
CCOC(=O)COc1ccc2c3c(c(=O)oc2c1C)CCC3,-,0,-,0,0,0
CCOC(=O)c1oc2ccc(OC)cc2c1NC(=O)CN1CCN(C)CC1,-,-,-,0,0,0
COc1ccc(OC)c2[nH]c(=O)c(CCNC(=O)c3cc4ccccc4oc3=O)cc12,-,-,-,-,-,0
O=C(NNS(=O)(=O)c1ccc(F)cc1)c1cccc(O)c1,0,0,0,0,0,0
COc1ccc(-c2coc3c(C(=O)NCCN(C)C)cccc23)c(C)c1,0,0,0,0,0,0
SMILES,AF4-AF9 inh,RAD54 branch,RAD52 inh,FN deposit inh,Glyco luc inh,NSD2 inh
CC(=O)N(/N=C1\Sc2ccccc2C1=O)c1ccc(C)cc1C,-,-,-,-,0,0
COC(=O)Nc1ccc(S(=O)(=O)N2CCCc3cccc(O)c32)cc1,0,-,0,0,0,0
C[C@H]1CN([C@@H](C)CO)C(=O)c2cc(NC(=O)CCC(F)(F)F)ccc2O[C@@H]1CN(C)CC1CC1,0,0,0,-,-,-
Cc1ccc(NC(=O)CN(C)Cc2cccs2)cc1Cl,0,0,0,0,0,0
C[C@@H]1CN([C@@H](C)CO)C(=O)c2cc(NS(=O)(=O)c3ccc(F)cc3)ccc2O[C@@H](C)CCCCO[C@@H]1CN(C)S(=O)(=O)c1cccs1,0,0,0,0,-,-
C[C@H](CO)N1C[C@H](C)[C@H](CN(C)C(=O)Cc2ccccc2)OCCCC[C@H](C)Oc2ccc(NC(=O)CCC(F)(F)F)cc2C1=O,-,0,-,0,-,-
Cn1cnc(S(=O)(=O)N2C[C@H](O)COC[C@@H]3O[C@@H](CC(=O)NCc4ccc(F)cc4)CC[C@H]32)c1,0,0,0,0,-,-
CNC[C@@H]1Oc2ccc(NC(=O)NC(C)C)cc2C(=O)N(C)C[C@H]1C,-,-,-,0,-,-
C#CCOCCOCCOCCNc1nc(N2CCN(C(=O)CCCCCCCCCCNC(=O)Cn3cc(C[C@@H](C)O)nn3)CC2)nc(N2CCN(C(=O)CCCCCCCCCCNC(=O)[C@@H]([C@H](C)CC)n3cc(CCCCCN)nn3)CC2)n1,-,0,-,-,0,-
CN(C)c1ncc(C2=C(Cl)C(=O)C(N3CCCC3)=C(Cl)C2=O)s1,-,0,-,0,0,56.9
C[C@@H]1CN([C@@H](C)CO)C(=O)c2cc(N(C)C)ccc2O[C@@H](C)CCCCO[C@@H]1CN(C)Cc1ccc(C(F)(F)F)cc1,39,0,0,-,-,-
CCOC(=O)C1CCN(C(=O)c2ccc(Cl)c(NC3=NC4CS(=O)(=O)CC4S3)c2)CC1 (centres undefined),25.5,0,0,0,0,-
Cn1cc(-c2cnc3c(NC=O)cc(-c4cccc(C(F)(F)F)c4)cn23)cn1,0,0,0,0,0,0
Cc1noc(C)c1S(=O)(=O)Nc1ccc2c(c1)C(=O)N([C@H](C)CO)C[C@H](C)[C@H](CN(C)S(=O)(=O)c1ccc(F)cc1)OCCCC[C@H](C)O2,0,0,0,-,-,-
O=C(c1cc(COc2cccc3cccnc23)on1)N1CCC[C@H]1CO,40.6,0,0,0,0,0
O=C(/C(=C\c1ccccc1)c1nc2ccccc2[nH]1)c1ccc(Cl)cc1,-,-,-,0,33.8,0
COc1cc(Nc2nc3c(N)cc(C(F)(F)F)cc3nc2-c2ccccc2)cc(OC)c1OC,0,-,0,0,26.3,0
O=C(NCC[C@H]1CC[C@H](NS(=O)(=O)c2ccc(Cl)cc2)[C@@H](CO)O1)Nc1ccc(F)cc1,26.7,-,0,0,-,-
Cc1ccc(OCc2nc(-c3ccc(-n4cccc4)cc3)no2)cc1C,38,0,0,0,0,-
C[C@@H]1CN([C@@H](C)CO)C(=O)c2cc(NC(=O)C3CCCCC3)ccc2O[C@H]1CN(C)Cc1ccc(-c2ccccc2)cc1,0,0,0,30.2,-,-
C[C@H]1CCCCO[C@H](CN(C)Cc2ccncc2)[C@@H](C)CN([C@@H](C)CO)C(=O)c2cc(NC(=O)Nc3ccc(C(F)(F)F)cc3)ccc2O1,0,0,56.6,-,-,-
CCC(C)(C)C(=O)O[C@H]1C[C@@H](C)C=C2C=C[C@H](C)[C@H](CC[C@@H]3C[C@@H](O)CC(=O)O3)[C@H]21,0,0,0,0,45,-
